From PubChem BioAssay
SENP8 block-1: blocks human SENP8 cleavage of Nedd8 substrate. Q96LD8. recombinant SENP8, Nedd8 substrate fluorescence. inhibition, % at 20 µM. 0.64% of 360,000 active. AID 602440; in the data active = inhibition mostly above about 40%, no sharp cut-off; inactive = mostly below about 27%
Target sequence (Q96LD8 whole entry, looked up): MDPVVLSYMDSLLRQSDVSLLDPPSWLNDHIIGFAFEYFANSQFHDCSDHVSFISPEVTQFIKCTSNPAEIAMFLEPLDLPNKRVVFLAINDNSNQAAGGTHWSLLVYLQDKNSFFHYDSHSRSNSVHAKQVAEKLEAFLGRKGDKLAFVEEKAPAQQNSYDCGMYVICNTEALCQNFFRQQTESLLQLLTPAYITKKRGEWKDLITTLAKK
HSP90 inh: inhibitors of HSP90 luciferase refolding in rabbit reticulocyte lysate | luciferase refolding luminescence, 3 h | 0.91% of 290,000 active | inhibition, % at 5.6 µM;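 active = inhibition above the screen-wide mean plus 3 SD, computed separately per campaign, cut at about 16% in these data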;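 note: 0% = DMSO wells and 100% = 60 µM geldanamycin wells; inhibitors lower the luminescence because luciferase stays unfolded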
SENP1 FRET inh: inhibitors of human SENP1 SUMO protease catalytic domain; Q9P0U3; recombinant SENP1 catalytic domain, CyPet-SUMO1-YPet FRET cleavage; inhibition, % at 10 µM; 0.21% of 360,000 active;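 active = inhibition at least 30% at 10 µM, raw YFP signal under a set limit, fluorescence ratio 0.5 to 1.5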;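 note: 0% = enzyme with DMSO and 100% = no enzyme wells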
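material = recombinant human SENP1 catalytic domain, His6-tagged | quantity = 20 pM enzyme | reagent = 25 nM SUMO1 FRET substrate | compound dosing = 10 µM single point, 0.5% DMSO | timing = 50 min enzyme reaction, room temperature, light-protected | detection = FRET, CFP and YFP emission | control set = no-enzyme low, enzyme-DMSO high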
SENP8 block-2: SENP8 protease inhibition | Q96LD8 | 1.2% of 330,000 active | AID 2540 | inhibition, % at 10 µM | purified SENP8, Z-RLRGG-aminoluciferin cleavage, luminescence; in the data active = inhibition above about 50%
SENP6 block: SENP6 protease inhibition; Q9GZR1; Recombinant SENP6 catalytic domain, aminoluciferin luminescence; inhibition, % at 10 µM; 1.8% of 330,000 active; AID 2599;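 active = inhibition above about 50% at the single tested dose, limit read from the data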;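 note: plate controls were DMSO wells with enzyme for no effect and DMSO wells lacking enzyme for full effect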
SENP7 block: SENP7 protease inhibition; Q9BQF6; recombinant SENP7, Z-RLRGG-aminoluciferin luminescence, 40 min; inhibition, % at 5 µM; 1.5% of 330,000 active; AID 434973;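 active = inhibition above about 50% at the single test dose, limit read from the data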;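 note: plate controls were DMSO with enzyme for no effect and no enzyme buffer wells for full effect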
Target sequence (Q9BQF6 706-1050 limits assumed): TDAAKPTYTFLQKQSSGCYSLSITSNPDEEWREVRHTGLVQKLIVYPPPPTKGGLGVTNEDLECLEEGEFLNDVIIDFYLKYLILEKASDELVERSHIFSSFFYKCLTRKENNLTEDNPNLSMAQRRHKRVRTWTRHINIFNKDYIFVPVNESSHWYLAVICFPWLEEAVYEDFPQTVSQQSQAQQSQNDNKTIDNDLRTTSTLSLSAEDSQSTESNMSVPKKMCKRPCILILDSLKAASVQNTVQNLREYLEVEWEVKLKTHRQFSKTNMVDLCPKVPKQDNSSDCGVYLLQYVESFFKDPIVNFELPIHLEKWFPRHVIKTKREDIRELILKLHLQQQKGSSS
SENP8 conf: confirmation of human SENP8 protease inhibitors. inhibition, % at 12.5 µM. Recombinant SENP8, Z-RLRGG-aminoluciferin luminescence, 60 min. 40% of 6,200 active. AID 488912. shares compounds with SENP7 block;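 active = mean inhibition across replicates above about 50%, limit read from the data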
SENP6 conf: confirmation of human SENP6 protease inhibitors; shares compounds with SENP7 block; recombinant SENP6, Z-RLRGG-aminoluciferin luminescence; inhibition, % at 12.5 µM; 58% of 6,200 active
SENP7 conf: human SENP7 inhibition, confirmed. shares compounds with SENP7 block. recombinant SENP7, Z-RLRGG-aminoluciferin luminescence, 40 min. inhibition, % at 12.5 µM. 69% of 6,200 active
Casp3 SENP sel: inhibits human caspase-3 in SENP selectivity test; shares compounds with SENP7 block; purified caspase-3, Z-DEVD-aminoluciferin luminescence, 60 min; inhibition, % at 12.5 µM; 60% of 6,200 active; AID 488918;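 active = mean inhibition above about 50%, limit read from the data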;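 note: plate controls were enzyme with DMSO for no effect and wells without caspase-3 for full effect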
SENP luc ctr: interferes with luciferase luminescence in SENP counter-screen; shares compounds with SENP7 block; Pre-incubated SENP8/Z-RLRGG-aminoluciferin, luciferase luminescence interference; inhibition, % at 12.5 µM; 39% of 6,200 active; AID 488919;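 active = mean inhibition above about 50% when retested at one dose, limit read from the data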;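 note: plate controls were DMSO wells with completed reaction for no effect and substrate without enzyme for full effect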
The depositor's hits bear a star; x = no result shown. Compounds with a hit are over-represented: about 2.9% of the library has one in this group of screens.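 Rule for the calls, unless noted: active = mean inhibition above about 50% in the one-dose retest (limit read from the data); inactive = the rest.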

SMILES	SENP8 block-1	HSP90 inh	SENP1 FRET inh	SENP8 block-2	SENP6 block	SENP7 block	SENP8 conf	SENP6 conf	SENP7 conf	Casp3 SENP sel	SENP luc ctr
O=C(COC(=O)c1ccc([N+](=O)[O-])s1)Nc1ccccc1	33	-3	2	53*	64*	36	82*	88*	50	20	-6
COC(=O)c1ccc(COC(=O)c2ccccn2)cc1	13	-4	3	50	75*	82*	76*	74*	91*	92*	76*
O=C(/C=C/Nc1ccccc1C(F)(F)F)c1ccco1	-27	5	-43	54*	77*	69*	2	60*	87*	51*	44
Cc1ccc(C(=O)Nc2nc3ccc(S(C)(=O)=O)cc3s2)o1	-235	4	-4	33	-15	60*	56*	54*	84*	86*	64*
CN1C=CC(=C2C(=O)c3ccccc3C2=O)C=C1	x	12	x	1	45	15	x	x	x	x	x
Cc1ccc(C(=O)Nc2c(-c3cccs3)c(=O)c3ccccc3n2C)cc1	-40	6	-25	2	-6	7	x	x	x	x	x
O=C(/C=C/Nc1ccccc1)c1ccc(Cl)cc1Cl	-39	9	-26	83*	3	87*	89*	92*	98*	82*	64*
O=C(Nc1ccccc1C(=O)O)c1ccc(NC(=O)C2CC2)cc1	-3	0	0	61*	67*	50	76*	75*	94*	88*	83*
COc1ccc(NC(=O)CN(C)C(=O)Cn2cnc3c2c(=O)n(C)c(=O)n3C)cc1	6	x	1	0	5	-1	x	x	x	x	x
Cc1cc(C)c(-c2nc3ccccc3s2)[nH]1	-326	6	-19	59*	19	4	81*	90*	99*	76*	70*
O=C(c1cc(-c2ccc3c(c2)OCO3)on1)N1CCOCC1	-3	15	1	32	67*	57*	58*	52*	84*	82*	54*
Cc1ccc(NC(=O)COc2ccc3c(c2)OCO3)c(Cl)c1	14	x	-1	0	21	62*	12	6	7	4	-2
COC(=O)c1ccc(-c2nc3cc(N)ccc3o2)cc1	-176	1	36	69*	85*	73*	24	27	74*	54*	6
c1ccc(CSc2nc3ccccc3[nH]2)cc1	17	3	2	69*	-13	77*	62*	72*	94*	80*	24
COc1cc(OC)cc(C(=O)NN(CCC#N)C2=NS(=O)(=O)c3ccccc32)c1	-1	1	2	-9	3	-10	x	x	x	x	x
O=C(C#Cc1ccccc1)Nc1cccc(F)c1	19	-2	0	71*	81*	84*	85*	83*	93*	67*	75*
O=C(CCNC(=O)c1ccccc1)Nc1ccc(Cl)c(S(=O)(=O)N2CCCCC2)c1	1	x	2	1	-15	9	x	x	x	x	x
CCCc1ccc2oc(C(=O)N(C)Cc3nccs3)c(C)c2c1	0	-5	2	1	2	2	x	x	x	x	x
N#Cc1c(NC(=O)c2ccccc2)sc2c1CCC2	4	10	-26	18	63*	27	-21	12	18	4	-2
O=C(O)c1cc([N+](=O)[O-])ccc1NCCCc1ccccc1	7	x	-6	68*	74*	-1	75*	69*	73*	52*	71*
Cc1ccc(Cl)cc1N1CCN(S(C)(=O)=O)CC1	3	-2	3	-6	4	67*	4	6	14	9	5
S=C1Nc2ccccc2CS1	19	x	2	x	x	x	x	x	x	x	x
CCCC(=O)Nc1nc(-c2ccc3c(c2)OCCO3)cs1	16	-3	4	-16	-3	-4	x	x	x	x	x
CC(C)C1OC(c2cccc(NC(=O)c3cccs3)c2)OCC1(C)C (stereo not given)	32	-3	-1	-10	-5	-5	x	x	x	x	x
CC(=O)OC(C(=O)Nc1nccs1)c1ccccc1 (stereo not given)	13	7	3	5	1	1	x	x	x	x	x
SMILES	SENP8 block-1	HSP90 inh	SENP1 FRET inh	SENP8 block-2	SENP6 block	SENP7 block	SENP8 conf	SENP6 conf	SENP7 conf	Casp3 SENP sel	SENP luc ctr
S=C(Nc1ccc(-c2nc3ccccc3[nH]2)cc1)Nc1cccnc1	-304	1	-4	23	65*	41	17	9	34	45	23
Oc1cc(Br)ccc1C=Nc1ccc(N2CCCCC2)cc1	22	5	63	35	11	53*	15	26	2	48	0
Cc1ccc(/C(N)=N/OC(=O)c2cccc(F)c2)cc1	19	-6	0	29	61*	76*	32	49	83*	61*	48
CN1CCN(c2ccc(-c3cccc(NC(=O)COc4ccc(Cl)cc4Cl)c3)nn2)CC1	1	x	-7	19	31	67*	18	20	21	18	17
Cc1cccc(NC(=O)Nc2ccc(S(=O)(=O)Nc3onc(C)c3C)cc2)c1	17	x	1	83*	77*	49	88*	85*	94*	87*	52*
O=C(NC1(O)C(=O)c2ccccc2C1=O)c1ccc(C(F)(F)F)cc1	81*	6	3	67*	74*	80*	79*	91*	84*	8	6
COc1ccc(C(=O)O/N=C(\N)c2ccc(OC)c(OC)c2)cc1	7	4	1	23	64*	81*	27	17	61*	42	11
Cc1cc(C)n2[nH]c(=O)c(N=Nc3ccc(S(N)(=O)=O)cc3)c2n1	20	8	4	0	17	1	x	x	x	x	x
O=C(COC(=O)c1cccc(Cl)c1)Nc1cccc(S(=O)(=O)NC2=NCCC2)c1	6	x	2	-10	-13	0	x	x	x	x	x
O=[N+]([O-])c1cc2c(c(CSc3nnnn3-c3ccc(O)cc3)c1)OCOC2	8	4	2	-2	11	4	x	x	x	x	x
Clc1ccc2nc3c4ccccc4cnn3c2c1	-356	-1	2	95*	99*	98*	94*	94*	101*	92*	24
